Source: ChEMBL document CHEMBL1143377, “Design, synthesis, and evaluation of potent, nonpeptidic mimetics of second mitochondria-derived activator of caspases” (J Med Chem, 2009)

Tests used:
[1] = system: MDA-MB-231; experiment: Induction of cIAP1 degradation in human MDA-MB-231 cells after 24 hrs by Western blotting; assay type: functional, cell-based
Summary of the method: (§1)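 MDA-MB-231 breast cancer cells were exposed to Smac mimetics for 24 hours. Cell proteins were then probed on Western blots with specific antibodies against cIAP-1, XIAP, cleaved caspase-8, pro- and cleaved caspase-3, and cleaved PARP. GAPDH served as the loading control.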

[2] = system: MDA-MB-231; experiment: Induction of apoptosis in human MDA-MB-231 cells assessed as increase in caspase 3 activation after 24 hrs by Western blotting; assay type: functional, cell-based; summary of the method: as §1
[3] = system: MDA-MB-231; experiment: Induction of apoptosis in human MDA-MB-231 cells assessed as increase in caspase 8 activation after 24 hrs by Western blotting; assay type: functional, cell-based; summary of the method: as §1
[4] = system: MDA-MB-231; experiment: Induction of apoptosis in human MDA-MB-231 cells assessed as PARP cleavage after 24 hrs by Western blotting; assay type: functional, cell-based; summary of the method: as §1
[5] = system: MDA-MB-231; experiment: cells; details: Homo sapiens, MDA-MB-231, 96 h

| IC50 [5] | Structure (SMILES) | Activity [1] | Activity [2] | Activity [3] | Activity [4] |
| --- | --- | --- | --- | --- | --- |
| 259 nM | CN[C@@H](C)C(=O)N[C@H]1CCCC[C@H]2CC[C@@H](C(=O)NC(c3ccccc3)c3ccccc3)N2C1=O | Dose-dependent effect | Dose-dependent effect | Dose-dependent effect | Dose-dependent effect |
|  | CN[C@@H](C)C(=O)N[C@H]1CCCC[C@H]2CC[C@@H](C(=O)N[C@@H]3CCCc4ccccc43)N2C1=O | Dose-dependent effect | Dose-dependent effect | Dose-dependent effect | Dose-dependent effect |
|  | CN[C@@H](C)C(=O)N[C@H]1CCCC[C@H]2[C@@H](Cc3ccccc3)C[C@@H](C(=O)N[C@@H]3CCCc4ccccc43)N2C1=O | Dose-dependent effect | Dose-dependent effect | Dose-dependent effect | Dose-dependent effect |
| 26 nM | CN[C@@H](C)C(=O)N[C@H]1C/C=C\C[C@H]2[C@@H](Cc3ccccc3)C[C@@H](C(=O)N[C@@H]3CCCc4ccccc43)N2C1=O |  |  |  |  |
